Results on 4 compounds are retold here after ChEMBL document CHEMBL1255484, “In vitro activity of ACH-702, a new isothiazoloquinolone, against Nocardia brasiliensis compared with econazole and the carbapenems imipenem and meropenem alone or in combination with clavulanic acid” (Antimicrob Agents Chemother, 2010).

Series [1] deals with Nocardia brasiliensis. Nature of the series: Antibacterial activity against Nocardia brasiliensis isolated from actinomycetoma patient by broth dilution method. It is filed as functional. In outline:
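CLSI M24-A broth microdilution on 30 N. brasiliensis isolates from human actinomycetoma, including HUJEG-1, identified biochemically and by 16S rRNA gene fragment sequencing. Ground colonies were suspended to 0.5 McFarland in cation-adjusted Mueller-Hinton broth, giving 1 × 10^4 to 5 × 10^4 CFU per well, and added to serial drug dilutions. Incubation was 3 days at 35°C. MIC is the lowest concentration giving total growth inhibition; MIC50/MIC90 are reported.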
(Broth dilution looks for growth in wells or tubes with falling amounts of substance.)

The nature of series [2]: Tmax in mouse plasma at 3.3 mg/kg, po. It is filed as ADME, organism-based. On the set-up: dose 3.3 mg/kg, route oral.
The subject of series [3] is Mus musculus. Put plainly: Plasma concentration in mouse at 3.3 mg/kg, po. It is filed as ADME, organism-based. Details: dose 3.3 mg/kg, route oral. To be noted: in vivo.
In series [4] the test system is Nocardia brasiliensis. Nature of the series: Antibacterial activity against Nocardia brasiliensis isolated from actinomycetoma patient by broth dilution method in presence of clavulanic acid. It is filed as functional. The method, boiled down:
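Same CLSI M24-A broth microdilution: 30 human actinomycetoma N. brasiliensis isolates, cation-adjusted Mueller-Hinton broth, inoculum 1 × 10^4 to 5 × 10^4 CFU per well, 3 days at 35°C. Clavulanic acid at 0.25 μg/ml was added with each carbapenem dilution. Drug-free growth well; E. coli ATCC 25922 and S. aureus ATCC 29213 as external controls. MIC is total growth inhibition.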

≈ marks a conversion by molar mass, not a printed value. Some results are limits rather than exact numbers.

`COc1c(N2CC[C@@H](C(C)(C)N)C2)c(F)cc2c(=O)c3c(=O)[nH]sc3n(C3CC3)c12`: in series [1], the MIC50 – broadly, an inhibitory concentration at the 50% level, which refers to growth in some studies and to a panel of isolates in others – was found to be 0.125 µg/mL (≈ 0.289 µM); the MIC90 (in general, the lowest concentration that inhibits either 90% of growth or 90% of the strains tested, depending on the study) was 0.5 µg/mL (≈ 1.16 µM).

As to `Clc1ccc(COC(Cn2ccnc2)c2ccc(Cl)cc2Cl)cc1` (centres undefined) [ECONAZOLE], in series [2], the Tmax – broadly, the time from dosing to the highest level – came to 1 h. In series [3], this compound gave a Cp of 230 ng/mL. In series [1], the MIC50 was found to be 2 µg/mL (≈ 5.24 µM) and the MIC90 worked out at 4 µg/mL (≈ 10.5 µM).

Take `C[C@@H](O)[C@H]1C(=O)N2C(C(=O)O)=C(SCCNC=N)C[C@H]12` [IMIPENEM ANHYDROUS]: in series [1], the MIC50 came out at 64 µg/mL (≈ 214 µM) and the MIC90 is over 64 µg/mL. Also, in series [4], the MIC50 is 64 µg/mL and the MIC90 is over 64 µg/mL.

For the compound `C[C@@H](O)[C@H]1C(=O)N2C(C(=O)O)=C(S[C@@H]3CN[C@H](C(=O)N(C)C)C3)[C@H](C)[C@H]12` [MEROPENEM], the figures for the MIC50 in series [1] and in series [4] were 2 µg/mL (≈ 5.22 µM) and 2 µg/mL, respectively. Moreover, the MIC90 in series [1] was determined as 8 µg/mL (≈ 20.9 µM); in series [4], 8 µg/mL.
